Data published in ChEMBL document CHEMBL2069254, “Synthesis and one-electron reduction characteristics of radiation-activated prodrugs possessing two 5-fluorodeoxyuridine units” (Bioorg Med Chem, 2012).
pIC50: −log10 of the molar value. Active and inactive are the calls of the source. The calls are words filed in the database; no cut-off is given here.

Columns and labels:
[1] = Radiation stability assessed as compound decomposition at 100 uM after exposing to 6.0 Gy/min X-ray irradiation aqueous solution containing 2-methyl-2-propanol under hypoxic conditions by HPLC; type: physicochemical; settings: buffer
[2] = Radiation stability assessed as 5-fluorodeoxyuridine formation at 100 uM after exposing to 6.0 Gy/min X-ray irradiation aqueous solution containing 2-methyl-2-propanol under hypoxic conditions by HPLC; type: physicochemical; settings: buffer
[3] = Radiation stability assessed as compound decomposition at 100 uM after exposing to 6.0 Gy/min X-ray irradiation aqueous solution containing 2-methyl-2-propanol under aerobic conditions by HPLC; type: physicochemical; settings: buffer
[4] = Radiation stability assessed as 5-fluorodeoxyuridine formation at 100 uM after exposing to 6.0 Gy/min X-ray irradiation aqueous solution containing 2-methyl-2-propanol under aerobic conditions by HPLC; type: physicochemical; settings: buffer
A549 [5] = assay: Cytotoxicity against human A549 cells after 72 hrs by microplate reader method; type: functional, cell-based; settings: A549, 72 h
Outline: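 A549 cells grown in DMEM with 10% FBS and 1% streptomycin/penicillin, seeded at 1500 cells/well, cultured 24 h at 37 °C in 5% CO2/95% air. Exposed to a concentration series under aerobic conditions for 72 h. Viability read by WST-8 (CCK-8) after 30 min at 37 °C; IC50 estimated from viability curves.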

A549 [6] = assay: Cytotoxicity against human A549 cells incubated with 125 uM compound for 12 hrs followed by pre-irradiated 30 to 6 Gy/min X-ray irradiation measured after 72 hrs under hypoxic conditions by microplate reader method; type: functional, cell-based
Outline: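 A549 cells seeded at 1500 cells/well and held 6 h at 37 °C under hypoxia (<0.3% O2). Compound added, then 12 h hypoxic incubation at 37 °C. Plates kept hypoxic and X-irradiated at 6 Gy, then incubated 72 h aerobically. Viability read by WST-8 (CCK-8). Mean ± S.D., n = 9.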

A549 [7] = assay: Cytotoxicity against human A549 cells exposed to 1 uM compound pre-irradiated 30 to 120 Gy/min X-ray irradiation measured after 72 hrs under aerobic conditions by microplate reader method; type: functional, cell-based
Outline: (§1)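 Compound dissolved in DMEM and X-irradiated (6.0 Gy/min) in a sealed glass ampoule at ambient temperature, under hypoxic or aerobic conditions. A549 cells were seeded at 1500 cells/well and grown 24 h at 37 °C aerobically, then incubated with the irradiated solution aerobically for 72 h. Viability read by WST-8 (CCK-8). Mean ± S.D., n = 6.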

A549 [8] = assay: Cytotoxicity against human A549 cells exposed to 1 uM compound pre-irradiated 30 to 120 Gy/min X-ray irradiation measured after 72 hrs under hypoxic conditions by microplate reader method; type: functional, cell-based; outline: as §1

| SMILES | Drug degradation [1] [nmol/J] | Drug metabolism [2] [nmol/J] | Drug degradation [3] [nmol/J] | Drug metabolism [4] [nmol/J] | pIC50 (A549 [5]) | Activity (A549 [6]) | Activity (A549 [7]) | Activity (A549 [8]) |
| --- | --- | --- | --- | --- | --- | --- | --- | --- |
| CC(C(=O)C(C)n1c(=O)c(F)cn([C@H]2C[C@H](O)[C@@H](CO)O2)c1=O)n1c(=O)c(F)cn([C@H]2C[C@H](O)[C@@H](CO)O2)c1=O (stereo not given in full) | 291 | 115.3 | 177.2 | 26.2 | 5.98 | – | – | – |
| O=C(Cn1c(=O)c(F)cn([C@H]2C[C@H](O)[C@@H](CO)O2)c1=O)Cn1c(=O)c(F)cn([C@H]2C[C@H](O)[C@@H](CO)O2)c1=O | 319.1 | 125.9 | 173.6 | 14.5 | 5.33 | inactive | inactive | Active |
| CC(=O)Cn1c(=O)c(F)cn([C@H]2C[C@H](O)[C@@H](CO)O2)c1=O | 312.5 | 50.9 | – | – | – | – | – | – |
| O=c1c(F)cn([C@H]2C[C@H](O)[C@@H](CO)O2)c(=O)n1CCCn1c(=O)c(F)cn([C@H]2C[C@H](O)[C@@H](CO)O2)c1=O | 148.8 | < 1 | 140.3 | 1.4 | – | – | – | – |
| O=c1[nH]c(=O)n([C@H]2C[C@H](O)[C@@H](CO)O2)cc1F [FLOXURIDINE] | – | – | – | – | 7.91 | – | – | – |
